This passage reports NBT positive cells, IC50 and EC50 results from ChEMBL document CHEMBL1133463, “Novel mutual prodrug of retinoic and butyric acids with enhanced anticancer activity” (J Med Chem, 2000).

The test system of assay [1] is HL-60. In words: Differentiation activity was determined by evaluation of NBT reduction activity of HL-60 cells, % of NBT positive cells determined. It counts as functional, Homo sapiens. The gist of the method:
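HL-60 grown 2 days with or without compound at 0.25 μM. Cultures then given 0.1% NBT, stimulated with 0.4 μM PMA and incubated 30 min at 37 °C. At least 200 cells scored microscopically. % NBT-positive cells taken as stained/total, minus the untreated-culture value. Three independent experiments.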

Another assay relates to 3LLD122. The assay can be described thus: Concentration required to inhibit the colony formation of lung carcinoma (3LLD122) cell lines by 50%. The settings on record: Mus musculus. It counts as functional, cell-based. The method in brief:
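Murine 3LLD122 (highly metastatic 3LL subclone) grown in RPMI with 10% FCS and 2 mM glutamine at 37 °C, 5% CO2. Compounds added to the upper layer of a semisolid agar bilayer. Aggregates of >20 cells scored as colonies after 7 days by inverted microscope. Drugs in DMSO at 1:1000 dilution (final DMSO ≤0.1%).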

The subject of the next assay is MIA PaCa-2. In words: Concentration required to inhibit the colony formation of pancreatic human (PACA) cell lines by 50%. The format is functional, cell-based. The gist of the method: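 PaCa2 single-cell suspensions plated at 400 cells per 60-mm dish. Drug exposure began 24 h after plating. Colonies formed over 7-12 days, then were MeOH-fixed, Giemsa-stained, counted and compared with untreated control. Triplicate assays. Drugs in DMSO, final ≤0.1%.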

Assay [2] concerns HL-60. In words: In vitro for the differentiation induction activity determined in the human myeloid leukemic cell line HL-60. The settings on record: read-out: ED50 (the source's name). The format is functional. The method in brief: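 HL-60 treated 4 days. NBT reduction measured with 0.1% NBT plus 0.4 μM PMA for 30 min at 37 °C, scoring ≥200 cells, with the untreated background subtracted. ED50 is the concentration giving half-maximal NBT reduction, obtained by linear regression and averaged over three independent experiments.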

Values joined by “and” are separate entries in the source; they are usually repeats but may differ in a detail not shown here. Equal entries are not always repeated. A value given as a limit tells only on which side of the number the result lay.

Turning to `CC1=C(/C=C/C(C)=C/C=C/C(C)=C/C(=O)OCOC(=O)C(C)(C)C)C(C)(C)CCC1`, in the assay with HL-60 [1], the NBT positive cells was 13% and 21% and 17%.

Consider `CCCC(=O)OCOC(=O)C(C)(C)C` [AN-9], for which the IC50 amounted to 35 µM with 3LLD122 and 30 µM in the assay with MIA PaCa-2.

Take `CC1=C(/C=C/C(C)=C/C=C/C(C)=C/C(=O)O)C(C)(C)CCC1` [TRETINOIN]: the values for the IC50 in the assay with 3LLD122 and in the assay with MIA PaCa-2 were 33 µM and 9.5 µM, respectively. Further, the EC50 in the assay on HL-60 [2] turned out to be 1.25 µM. Further, the NBT positive cells in the assay with HL-60 [1] was 21% and 30% and 22%.

As to `CCC(=O)OCOC(=O)/C=C(C)/C=C/C=C(C)/C=C/C1=C(C)CCCC1(C)C`, the NBT positive cells in the assay with HL-60 [1] is 60% and 56% and 57%.

As to `CCCC(=O)O` [BUTYRIC ACID], the IC50 was above 1000 µM with 3LLD122 and 250 µM in the assay with MIA PaCa-2. Besides, the EC50 with HL-60 [2] was 285 µM.

`CC1=C(/C=C/C(C)=C/C=C/C(C)=C/C(=O)OCOC(=O)C(C)C)C(C)(C)CCC1`: in the assay on HL-60 [1], the NBT positive cells is 48% and 54% and 49%.

Take `CCCC(=O)OCOC(=O)/C=C(C)/C=C/C=C(C)/C=C/C1=C(C)CCCC1(C)C`: the results for the IC50 in the assay on 3LLD122 and with MIA PaCa-2 were 4.5 µM and 4 µM, respectively. For the same molecule, the EC50 with HL-60 [2] turned out to be 0.031 µM. Besides, the NBT positive cells in the assay with HL-60 [1] was 72% and 74% and 78%.

Usually IC50 stands for the concentration that inhibits the measured activity by half. Higher therefore signals weaker potency in that assay.
